Experimental data published in ChEMBL document CHEMBL4725245, “The synthesis and biological evaluation of nucleobases/tetrazole hybrid compounds: A new class of phosphodiesterase type 3 (PDE3) inhibitors” (Bioorg Med Chem, 2020).

Assays:
[1] = tested on: HeLa; assay: Antiproliferative activity against human HeLa cells assessed as reduction in cell viability after 24 hrs by MTT assay; type: functional, cell-based
How it was run: (§1)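 Cells held in DMEM with 10% heat-inactivated FBS, penicillin and streptomycin at 37 °C, 5% CO2. HeLa seeded at 5000 cells/well or MCF-7 at 10,000 cells/well, grown overnight, then exposed to compounds at 0.0–200.0 µM (two-fold steps) for 24 h. MTT 0.5 mg/mL for 4 h at 37 °C, formazan dissolved in DMSO, absorbance read at 545 nm with 630 nm reference.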

[2] = tested on: MCF7; assay: Antiproliferative activity against human MCF7 cells assessed as growth inhibition after 24 hrs by MTT assay; type: functional, cell-based; details: MCF7, 24 h; how it was run: as §1
[3] = molecular target: cGMP-inhibited 3',5'-cyclic phosphodiesterase 3A (Homo sapiens, UniProt Q14432); assay: Inhibition of human PDE3A expressed in Sf9 cells using cAMP as substrate after 60 mins by IMAP TR-FRET assay
Chain of cGMP-inhibited 3',5'-cyclic phosphodiesterase 3A (Q14432 whole entry): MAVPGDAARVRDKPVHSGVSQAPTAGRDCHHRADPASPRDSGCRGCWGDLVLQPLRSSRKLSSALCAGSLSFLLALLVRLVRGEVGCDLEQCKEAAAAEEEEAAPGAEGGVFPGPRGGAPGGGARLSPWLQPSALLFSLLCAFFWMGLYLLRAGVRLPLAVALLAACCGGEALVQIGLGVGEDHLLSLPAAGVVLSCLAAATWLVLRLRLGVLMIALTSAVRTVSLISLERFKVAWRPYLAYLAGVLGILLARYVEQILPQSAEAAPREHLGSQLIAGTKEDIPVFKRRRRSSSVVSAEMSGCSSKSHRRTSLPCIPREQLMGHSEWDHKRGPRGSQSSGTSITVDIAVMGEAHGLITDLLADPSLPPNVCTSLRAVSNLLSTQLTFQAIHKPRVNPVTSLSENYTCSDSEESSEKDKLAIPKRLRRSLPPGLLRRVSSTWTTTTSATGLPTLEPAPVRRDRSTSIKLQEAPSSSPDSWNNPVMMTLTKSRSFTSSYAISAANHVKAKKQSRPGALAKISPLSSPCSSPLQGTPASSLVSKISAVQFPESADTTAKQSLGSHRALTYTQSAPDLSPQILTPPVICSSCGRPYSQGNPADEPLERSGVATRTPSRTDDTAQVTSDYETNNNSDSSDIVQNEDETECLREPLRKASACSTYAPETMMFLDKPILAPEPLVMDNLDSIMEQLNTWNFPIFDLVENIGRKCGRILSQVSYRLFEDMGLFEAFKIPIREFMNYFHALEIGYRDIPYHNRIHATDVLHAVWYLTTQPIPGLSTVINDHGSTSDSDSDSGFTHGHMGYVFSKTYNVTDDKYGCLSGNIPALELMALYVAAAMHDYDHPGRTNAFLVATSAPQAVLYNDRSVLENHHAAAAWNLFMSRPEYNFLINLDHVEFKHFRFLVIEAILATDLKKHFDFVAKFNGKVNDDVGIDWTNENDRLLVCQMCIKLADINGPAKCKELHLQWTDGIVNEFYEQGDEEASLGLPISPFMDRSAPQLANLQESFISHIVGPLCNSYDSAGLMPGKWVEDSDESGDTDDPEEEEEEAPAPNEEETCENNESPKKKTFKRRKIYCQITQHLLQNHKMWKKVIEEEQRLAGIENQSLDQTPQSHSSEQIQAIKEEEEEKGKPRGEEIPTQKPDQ

IC50 [1] [µM] | IC50 [2] [µM] | IC50 [3] [µM] | SMILES
18.4 | 25.7 | – | Nc1nc2c(ncn2CCCOc2ccc(-c3nnn[nH]3)cc2)c(=O)[nH]1
68 | 90.5 | – | Nc1nc2c(ncn2CCCCOc2ccc(-c3nnn[nH]3)cc2)c(=O)[nH]1
57.7 | 80.7 | – | O=c1ccnc(SCCCOc2ccc(-c3nnn[nH]3)cc2)[nH]1
61.1 | 73.3 | – | Cn1cnc2c1c(=O)n(CCCOc1ccc(-c3nnn[nH]3)cc1)c(=O)n2C
50.6 | 68.4 | 0.00513 | O=c1ccnc(SCCCCOc2ccc(-c3nnn[nH]3)cc2)[nH]1
55.3 | 74.7 | 0.00583 | Cn1c(=O)c2c(ncn2CCCOc2ccc(-c3nnn[nH]3)cc2)n(C)c1=O
21.1 | 29.4 | – | Nc1ncnc2c1ncn2CCCOc1ccc(-c2nnn[nH]2)cc1
63.3 | 76 | – | O=c1cnn(CCCCOc2ccc(-c3nnn[nH]3)cc2)c(=O)[nH]1
59.9 | 73.7 | – | Cn1cnc2c1c(=O)n(CCCCOc1ccc(-c3nnn[nH]3)cc1)c(=O)n2C
38.9 | 54 | – | O=c1ccn(CCCOc2ccc(-c3nnn[nH]3)cc2)c(=O)[nH]1
45.1 | 59.5 | – | Cn1c(=O)c2c(ncn2CCCCOc2ccc(-c3nnn[nH]3)cc2)n(C)c1=O
25.6 | 35.8 | – | O=c1ccn(CCCCOc2ccc(-c3nnn[nH]3)cc2)c(=O)[nH]1
38.4 | 54.5 | 0.00391 | Nc1ncnc2c1ncn2CCCCOc1ccc(-c2nnn[nH]2)cc1
49.3 | 65.6 | – | O=c1cnn(CCCOc2ccc(-c3nnn[nH]3)cc2)c(=O)[nH]1
– | – | 0.00389 | O=C1CCc2cc(OCCCCc3nnnn3C3CCCCC3)ccc2N1 [CILOSTAZOL]
27.9 | 49.2 | – | CN(Cc1cnc2nc(N)nc(N)c2n1)c1ccc(C(=O)N[C@@H](CCC(=O)O)C(=O)O)cc1 [METHOTREXATE]
